1 compound from ChEMBL document CHEMBL1671691 (Antimicrob Agents Chemother, 2010) can be followed below.

Activity calls are given as the source filed them. The calls are words filed in the database; no cut-off is given here.

The subject of assay [1] is Influenza A virus. The experiment in a line: Antiviral activity against adamantane-resistant zanamivir-,oseltamivir-susceptible Influenza A virus (A/pdm/California/04/2009(H1N1)) harboring M2 V28I, S31N mutant infected in MDCK cells assessed as determination of viral titer in cell culture at 128 uM after 24 hrs by immunofluorescence assay. The assay is classed as functional, organism-based. To be noted: A/California/04/2009(H1N1).

The test system of assay [2] is Influenza A virus. Kind of assay: Antiviral activity against adamantane-resistant zanamivir-,oseltamivir-susceptible Influenza A virus (A/pdm/Mexico/4604/2009(H1N1)) harboring M2 V28I, S31N mutant infected in MDCK cells assessed as determination of viral titer in cell culture at 128 uM after 24 hrs by immunofluorescence assay. The assay is classed as functional, organism-based. The conditions noted are these: Influenza A virus (A/Mexico/4604/2009(H1N1)). A digest of the protocol: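 MDCK cells (ATCC or Mill Hill) infected with 2009 pandemic H1N1 at MOI ~0.01, 1 h adsorption at 4°C, washed. DMEM with 2 μg/ml TPCK-trypsin plus drug for 24 h at 37°C. Supernatants titrated on MDCK cells by focus formation: methanol/acetic acid fixation, anti-nucleoprotein MAbs, FITC secondary, foci counted. Titre as log10 FFU per 100 μl; detection limit <10 FFU; quadruplicate wells.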

Assay [3] relates to Influenza A virus. Kind of assay: Antiviral activity against adamantane-, oseltamivir-, zanamivir-resistant Influenza A virus (A/Idaho/01/2009(H1N1)) harboring neuraminidase H274Y mutant infected in MDCK cells assessed as inhibition of viral replication after 3 days by microscopic analysis using crystal violet stain. The assay is classed as functional, organism-based, Influenza A virus (A/Idaho/01/2008(H1N1)). The essentials:
(§1)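 Confluent MDCK-ATCC monolayers infected with virus diluted to give 15–45 plaques/well. Adsorption 1 h at 37°C without drug, then washed. Overlaid with 0.8% agarose in MEM containing drug plus TPCK-trypsin: 3 μg/ml for seasonal viruses, 2 μg/ml for 2009 A(H1N1). Incubated 3 days at 37°C, 5% CO2. Ethanol-fixed, crystal violet-stained, plaques counted. EC50 by curve fit; duplicates on three occasions, mean ± SD.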

Assay [4] concerns Influenza A virus. The experiment in a line: Antiviral activity against adamantane-, zanamivir-susceptible oseltamivir-resistant Influenza A virus (A/New Jersey/15/2007(H1N1)) harboring neuraminidase H274Y mutant infected in MDCK cells assessed as inhibition of viral replication after 3 days by microscopic analysis using crystal violet stain. The assay is classed as functional, organism-based. A digest of the protocol:
as §1

For assay [5], the system named is Influenza A virus. Kind of assay: Antiviral activity against 0.001 MOI adamantane-resistant zanamivir-,oseltamivir-susceptible Influenza A virus (A/pdm/California/04/2009(H1N1)) harboring M2 V28I, S31N mutant infected in MDCK cells assessed as determination of viral titer in cell culture at 1.6 uM after 24 hrs by immunofluorescence assay. The conditions noted are these: A/California/04/2009(H1N1). Format: functional, organism-based. The essentials:
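Focus inhibition assay: confluent MDCK monolayers infected at MOI ∼0.001–0.1. Adsorption 1 h at 4°C, washed twice, then DMEM with 2 μg/ml TPCK-trypsin and drug for 24 h at 37°C. Cells fixed in methanol/acetic acid at −20°C, immunostained with anti-NP monoclonals and FITC secondary, and foci counted. Supernatants also titrated by focus assay. Quadruplicate on two occasions.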

Assay [6] deals with Influenza A virus. Kind of assay: Antiviral activity against Influenza A virus (A/Illinois/10/2009(H1N1)) harboring neuraminidase H275Y mutant infected in MDCK cells from ATCC assessed as log reduction in viral titer at 1.6 uM after 24 hrs by immunofluorescent assay. The assay is classed as functional. The essentials:
(§2)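 Yield reduction in MDCK-ATCC or MDCK-Mill Hill cells infected at MOI ∼0.01. Adsorption 1 h at 4°C, washed, then DMEM with 2 μg/ml TPCK-trypsin and drug. At 24 h, supernatants were titrated by immunofluorescent focus assay on MDCK cells with anti-NP monoclonals and FITC secondary. Titres as log10 FFU per 100 μl; detection limit <10 FFU. Quadruplicate, mean ± SD.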

Assay [7] deals with Influenza A virus. Kind of assay: Antiviral activity against adamantane-resistant zanamivir-,oseltamivir-susceptible Influenza A virus (A/pdm/California/04/2009 (H1N1)) harboring M2 V28I, S31N mutant infected in MDCK cells assessed as inhibition of viral replication after 3 days by microscopic analysis using crystal violet stain. The assay is classed as functional, organism-based, A/California/04/2009(H1N1). The essentials: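 Plaque reduction on confluent MDCK-ATCC monolayers: pretitrated virus (15–45 plaques per well) adsorbed 1 h at 37°C without drug, then washed with PBS. Agarose overlay (0.8%, in MEM) with drug added, 3 days at 37°C. Cells fixed with 70% ethanol, stained with crystal violet, plaques counted. EC50 from curve fitting, averaged over three separate experiments in duplicate, ± SD.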

The subject of assay [8] is Influenza A virus. Kind of assay: Antiviral activity against oseltamivir-susceptible zanamivir-, adamantane-resistant Influenza A virus (A/Wuhan/395/1995-like (H3N2)) harboring neuraminidase E119V mutant infected in MDCK cells assessed as inhibition of viral replication after 3 days by microscopic analysis using crystal violet stain. Format: functional, organism-based.

Assay [9] relates to Influenza A virus. Kind of assay: Antiviral activity against adamantane-, zanamivir-susceptible oseltamivir-resistant Influenza A virus (A/Washington/10/2008(H1N1)) harboring M2 S31N mutant infected in MDCK cells assessed as inhibition of viral replication after 3 days by microscopic analysis using crystal violet stain. The assay is classed as functional, organism-based. The essentials:
as §1

Assay [10] relates to Influenza A virus. Kind of assay: Antiviral activity against adamantane-resistant zanamivir-,oseltamivir-susceptible Influenza A virus (A/Florida/01/2009(H3N2)) harboring M2 S31N mutant infected in MDCK cells assessed as inhibition of viral replication after 3 days by microscopic analysis using crystal violet stain. The assay is classed as functional, organism-based. The essentials:
as §1

The test system of another assay is Influenza B virus. The experiment in a line: Antiviral activity against oseltamivir-susceptible zanamivir-, adamantane-resistant Influenza B virus B/Memphis/20/1996 harboring neuraminidase R152K mutant infected in MDCK cells assessed as inhibition of viral replication after 3 days by microscopic analysis using crystal violet stain. Format: functional, cell-based, B/Memphis/20/96.

Assay [11] has as its system Influenza A virus. The experiment in a line: Antiviral activity against Influenza A virus (A/Washington/29/2009(H1N1)) harboring neuraminidase H275Y mutant infected in MDCK cells from ATCC assessed as log reduction in viral titer at 1.6 uM after 24 hrs by immunofluorescent assay. The assay is classed as functional. A digest of the protocol: as §2
Assay [12] relates to Influenza A virus. Kind of assay: Antiviral activity against oseltamivir-susceptible zanamivir-, adamantane-resistant Influenza A virus (A/pdm/Washington/29/2009 (H1N1)) harboring M2 V28I, S31N mutant and neuraminidase H274Y mutant infected in MDCK cells assessed as inhibition of viral replication after 3 days by microscopic analysis using crystal violet stain. The assay is classed as functional, organism-based, Influenza A virus (A/Washington/29/2009(H1N1)).

In assay [13] the test system is Influenza A virus. The experiment in a line: Antiviral activity against oseltamivir-susceptible zanamivir-, adamantane-resistant Influenza A virus (A/pdm/Illinois/10/2009(H1N1)) harboring M2 V28I, S31N mutant and neuraminidase H274Y mutant infected in MDCK cells assessed as inhibition of viral replication after 3 days by microscopic analysis using crystal violet stain. Format: functional, organism-based, (A/Illinois/10/2009(H1N1)).

Assay [14] relates to Influenza A virus. Kind of assay: Antiviral activity against adamantane-resistant zanamivir-,oseltamivir-susceptible Influenza A virus (A/Wisconsin/16/2008(H1N1)) harboring neuraminidase H274Y mutant infected in MDCK cells assessed as inhibition of viral replication after 3 days by microscopic analysis using crystal violet stain. Format: functional, organism-based. The essentials: as §1

Assay [15] has as its system Influenza A virus. The experiment in a line: Antiviral activity against oseltamivir-susceptible zanamivir-, adamantane-resistant Influenza A virus (A/Texas/12/2007 (clone)(H3N2)) harboring neuraminidase E119I mutant and harboring M2 S31N mutant infected in MDCK cells assessed as inhibition of viral replication after 3 days by microscopic analysis using crystal violet stain. The assay is classed as functional, organism-based, Influenza A virus (A/Texas/12/2007(H3N2)).

Assay [16] in a line: Antiviral activity against adamantane-resistant zanamivir-,oseltamivir-susceptible Influenza B virus (B/Illinois/47/2005) infected in MDCK cells assessed as inhibition of viral replication after 3 days by microscopic analysis using crystal violet stain. The conditions noted are these: 72 h. Format: functional, cell-based.

For `NC(=O)c1nc(F)cnc1O` [FAVIPIRAVIR], the result with Influenza A virus [1], in the assay on Influenza A virus [2] and in the assay on Influenza A virus [5] was Active. The EC50 in the assay on Influenza A virus [3] was 2.93 µM; in the assay with Influenza A virus [4], 4.9 µM; with Influenza A virus [7] it was 1.97 µM; in the assay on Influenza A virus [8] it was 5.41 µM; in the assay with Influenza A virus [9], 3.25 µM; in the assay with Influenza A virus [10], 0.45 µM. Moreover, the EC50 in the assay with Influenza B virus came out at 0.57 µM; in the assay with Influenza A virus [12], 6.62 µM; in the assay with Influenza A virus [13] it was 22.5 µM; in the assay on Influenza A virus [14], 2.87 µM; with Influenza A virus [15], 3.95 µM; in assay [16] it was 4.01 µM. In addition, the log10FFU with Influenza A virus [6] amounted to 4.9; with Influenza A virus [11], 4.2.

By EC50 is commonly meant the concentration needed to bring the measured effect to its halfway point.
